The values that follow come from PMC11393732 (RSC Medicinal Chemistry, 2024).

pIC50: −log10 of the molar value.

As usually defined, the pIC50 is the IC50 on a negative log10 scale, so that one unit is a factor of ten. High values mean a low IC50, low ones a high IC50.

This experiment has as its target hERG potassium channel (Homo sapiens, UniProt Q12809). Nature of the experiment: hERG automated patch-clamp assay. It counts as cell-based. In outline: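 hERG-expressing CHO-K1 cells were plated at least 24 h beforehand and recorded by whole-cell patch clamp at about RT with 0.1% Pluronic F-68. Holding −80 mV; 500 ms step to −40 mV for leak subtraction; 500 ms step to +40 mV, then 100 ms ramp to −80 mV for tail current, every 8 s. Block = mean tail amplitude over the last 15 s with test compound ÷ control.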
(In general: Block of hERG is tested as a sign of cardiac risk.)

Chain of hERG potassium channel (Q12809 whole entry): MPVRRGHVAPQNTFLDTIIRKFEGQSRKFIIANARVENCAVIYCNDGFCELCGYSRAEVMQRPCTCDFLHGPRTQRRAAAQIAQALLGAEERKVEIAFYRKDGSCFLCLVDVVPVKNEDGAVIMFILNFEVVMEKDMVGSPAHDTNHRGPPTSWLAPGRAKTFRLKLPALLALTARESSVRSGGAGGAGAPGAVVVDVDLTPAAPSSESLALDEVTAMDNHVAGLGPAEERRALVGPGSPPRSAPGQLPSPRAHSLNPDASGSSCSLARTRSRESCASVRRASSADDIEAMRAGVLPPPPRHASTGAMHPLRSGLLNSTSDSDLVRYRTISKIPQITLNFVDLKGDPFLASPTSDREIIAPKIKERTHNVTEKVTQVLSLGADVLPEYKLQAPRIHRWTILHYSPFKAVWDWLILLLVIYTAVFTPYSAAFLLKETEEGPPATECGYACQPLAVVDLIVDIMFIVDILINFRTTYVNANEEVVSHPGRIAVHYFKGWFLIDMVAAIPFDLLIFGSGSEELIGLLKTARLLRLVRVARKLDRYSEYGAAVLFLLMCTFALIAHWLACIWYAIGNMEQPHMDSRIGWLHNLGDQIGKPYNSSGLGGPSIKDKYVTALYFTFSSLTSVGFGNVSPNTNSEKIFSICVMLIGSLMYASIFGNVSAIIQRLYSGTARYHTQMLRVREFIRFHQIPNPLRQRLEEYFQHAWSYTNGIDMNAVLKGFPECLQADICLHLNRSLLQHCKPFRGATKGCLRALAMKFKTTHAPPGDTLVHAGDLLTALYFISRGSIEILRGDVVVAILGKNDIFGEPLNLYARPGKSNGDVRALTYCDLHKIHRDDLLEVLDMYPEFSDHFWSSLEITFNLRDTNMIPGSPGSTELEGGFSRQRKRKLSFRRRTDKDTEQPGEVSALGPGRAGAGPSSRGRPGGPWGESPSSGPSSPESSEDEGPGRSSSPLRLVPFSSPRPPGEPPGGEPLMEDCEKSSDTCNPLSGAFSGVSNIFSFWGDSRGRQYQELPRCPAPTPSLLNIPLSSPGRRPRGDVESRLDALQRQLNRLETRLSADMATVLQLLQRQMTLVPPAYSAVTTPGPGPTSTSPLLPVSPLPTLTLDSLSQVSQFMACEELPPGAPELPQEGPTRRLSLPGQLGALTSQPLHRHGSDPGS

Consider `O=C1CCC(N2C(=O)c3cccc(NCCOCCOCCOCCOCCNC(=O)c4ccc(O)c5ncccc45)c3C2=O)C(=O)N1` (stereo not shown) [Compound 4, N-(14-((2-(2,6-Dioxopiperidin-3-yl)-1,3-dioxoisoindolin-4-yl)amino)-3,6,9,12-tetraoxatetradecyl)-8-hydroxyquinoline-5-carboxamide], for which the pIC50 is < 4.52.
